ChEMBL document CHEMBL1155718, “The complestatins as HIV-1 integrase inhibitors. Efficient isolation, structure elucidation, and inhibitory activities of isocomplestatin, chloropeptin I, new complestatins, A and B, and acid-hydrolysis products of chloropeptin I” (J Nat Prod, 2001)

Tests used:
[1] = biological target: T1, Human immunodeficiency virus type 1 integrase (Human immunodeficiency virus 1, UniProt Q7ZJM1); assay: Inhibition of HIV1 integrase strand transfer activity
Summary of the method: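 Staged strand transfer assay using complexes preassembled on viral donor DNA with recombinantly expressed HIV-1 integrase. IC50 was reported.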

[2] = biological target: T1, Human immunodeficiency virus type 1 integrase; assay: Inhibition of HIV1 integrase 3' processing/strand transfer coupled activity
Summary of the method: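 In vitro assay with recombinant HIV-1 integrase that recapitulates the staged integration process, measuring coupled 3′-processing and strand transfer. IC50 was reported.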

[3] = system: Human immunodeficiency virus; assay: Antiviral activity against HIV PIC; format: functional, organism-based; conditions: Human immunodeficiency virus 1, PIC
Summary of the method: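 Preintegration complexes were isolated from HIV-1-infected cells and tested for integration activity in vitro. IC50 was reported.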

[4] = biological target: T1, Human immunodeficiency virus type 1 integrase; assay: Inhibition of integration activity of HIV1 intact integrase
[5] = system: Human immunodeficiency virus; assay: Antiviral activity against HIV; format: functional, organism-based; conditions: Human immunodeficiency virus 1
[6] = biological target: T1, Human immunodeficiency virus type 1 integrase; assay: Inhibition of disintegration activity of HIV1 intact integrase
Summary of the method: (§1)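 Disintegration activity was measured with both full-length HIV-1 integrase and its catalytic core domain (amino acids 50-212). IC50 was reported.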

[7] = Inhibition of HIV1 recombinant gp120/CD4 interaction by ELISA
[8] = system: Human immunodeficiency virus 1; assay: Antiviral activity against HIV1 assessed as inhibition of viral spread in infected cells; format: functional
Summary of the method: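 HIV-1 multiple-cycle replication (viral spread) assay in cell culture. Inhibition was expressed as IC95, and in some cases also as IC50.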

[9] = biological target: T1, Human immunodeficiency virus type 1 integrase; assay: Inhibition of disintegration activity of HIV1 integrase catalytic core domain (50 to 212); summary of the method: as §1

T1 sequence (Q7ZJM1 whole entry): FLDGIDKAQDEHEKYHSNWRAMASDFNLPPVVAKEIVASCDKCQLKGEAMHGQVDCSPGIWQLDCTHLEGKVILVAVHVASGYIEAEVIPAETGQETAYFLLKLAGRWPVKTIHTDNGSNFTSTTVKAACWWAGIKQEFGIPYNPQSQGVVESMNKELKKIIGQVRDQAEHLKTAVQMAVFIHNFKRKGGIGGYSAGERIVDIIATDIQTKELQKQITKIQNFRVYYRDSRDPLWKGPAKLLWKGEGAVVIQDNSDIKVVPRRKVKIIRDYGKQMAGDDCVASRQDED

## CN1C(=O)[C@@H](c2cc(Cl)c(O)c(Cl)c2)NC(=O)[C@@H]2NC(=O)[C@@H](c3cc(Cl)c(O)c(Cl)c3)NC(=O)[C@H](NC(=O)C(=O)c3cc(Cl)c(O)c(Cl)c3)CC3(O)C(=O)Nc4cc(ccc43)-c3cc2cc(c3O)Oc2ccc(cc2)C[C@H]1C(=O)N[C@@H](C(=O)O)c1ccc(O)cc1 (stereo partly drawn) [COMPLESTATIN B]
[1]
  IC50: 12.5 µM
[2]
  IC50: 1700 nM

## CN1C(=O)[C@@H](c2cc(Cl)c(O)c(Cl)c2)NC(=O)[C@@H]2NC(=O)[C@@H](c3cc(Cl)c(O)c(Cl)c3)NC(=O)[C@H](NC(=O)C(=O)c3cc(Cl)c(O)c(Cl)c3)Cc3c[nH]c4cc(ccc34)-c3cc2cc(c3O)Oc2ccc(cc2)C[C@H]1C(=O)N[C@@H](C(=O)O)c1ccc(O)cc1 [ISOCOMPLESTATIN]
[3]
  IC50: 3000 nM
[4]
  IC50: 3 µM
[5]
  IC50: 200 nM
[1]
  IC50: 4 µM
[6]
  IC50: 500 nM
[7]
  IC50: 2000 nM
[2]
  IC50: 200 nM
[8]
  IC95: 5 µM
[9]
  IC50: 500 nM

## CN1C(=O)[C@@H](c2cc(Cl)c(O)c(Cl)c2)NC(=O)[C@@H]2NC(=O)[C@@H](c3cc(Cl)c(O)c(Cl)c3)NC(=O)[C@H](NC(=O)C(=O)c3cc(Cl)c(O)c(Cl)c3)CC3C(=O)Nc4cc(ccc43)-c3cc2cc(c3O)Oc2ccc(cc2)C[C@H]1C(=O)N[C@@H](C(=O)O)c1ccc(O)cc1 (stereo partly drawn) [COMPLESTATINS A]
[1]
  IC50: 12.5 µM
[2]
  IC50: 800 nM

## CN(C(=O)[C@H](N)c1cc(Cl)c(O)c(Cl)c1)[C@@H](Cc1ccc(Oc2cc3cc(c2O)-c2cccc4c(c[nH]c24)C[C@@H](N)C(=O)N[C@H](c2cc(Cl)c(O)c(Cl)c2)C(=O)N[C@H]3C(=O)O)cc1)C(=O)O
[1]
  IC50: 86 µM
[2]
  IC50: 7800 nM

## CN[C@@H](Cc1ccc(Oc2cc3cc(c2O)-c2cccc4c(c[nH]c24)C[C@@H](N)C(=O)N[C@H](c2cc(Cl)c(O)c(Cl)c2)C(=O)N[C@H]3C(=O)O)cc1)C(=O)O
[1]
  IC50: > 100 µM
[2]
  IC50: 28000 nM

## CN1C(=O)[C@@H](c2cc(Cl)c(O)c(Cl)c2)NC(=O)[C@@H]2NC(=O)[C@@H](c3cc(Cl)c(O)c(Cl)c3)NC(=O)[C@H](NC(=O)C(=O)c3cc(Cl)c(O)c(Cl)c3)Cc3c[nH]c4c(cccc34)-c3cc2cc(c3O)Oc2ccc(cc2)C[C@H]1C(=O)O
[1]
  IC50: 8 µM
[2]
  IC50: 600 nM
[8]
  IC95: 5 µM

## CN1C(=O)[C@@H](c2cc(Cl)c(O)c(Cl)c2)NC(=O)[C@@H]2NC(=O)[C@@H](c3cc(Cl)c(O)c(Cl)c3)NC(=O)[C@H](NC(=O)C(=O)c3cc(Cl)c(O)c(Cl)c3)Cc3c[nH]c4c(cccc34)-c3cc2cc(c3O)Oc2ccc(cc2)C[C@H]1C(=O)N[C@@H](C(=O)O)c1ccc(O)cc1 [CHLOROPEPTIN]
[1]
  IC50: 5 µM
[2]
  IC50: 400 nM
[8]
  IC95: 5 µM

## CN1C(=O)[C@@H](c2cc(Cl)c(O)c(Cl)c2)NC(=O)[C@@H]2NC(=O)[C@@H](c3cc(Cl)c(O)c(Cl)c3)NC(=O)[C@H](N)Cc3c[nH]c4c(cccc34)-c3cc2cc(c3O)Oc2ccc(cc2)C[C@H]1C(=O)O
[1]
  IC50: 6 µM
[2]
  IC50: 500 nM
[8]
  IC95: 7.5 µM

## CN[C@@H](Cc1ccc(Oc2cc3cc(c2O)-c2cccc4c(c[nH]c24)C[C@@H](N)C(=O)N[C@H](c2cc(Cl)c(O)c(Cl)c2)C(=O)N[C@H]3C(=O)N[C@@H](C(=O)O)c2cc(Cl)c(O)c(Cl)c2)cc1)C(=O)O
[1]
  IC50: 45 µM
[2]
  IC50: 3800 nM
